Data published in ChEMBL document CHEMBL1125431, “2-substituted 3-(aminooxy)propanamines as inhibitors of ornithine decarboxylase: synthesis and biological activity” (J Med Chem, 1992).

How the values were obtained:
[1] = system: T-24; test: Inhibitory activity against Human T24 bladder carcinoma cells; format: functional, cell-based
[2] = target: T1, Ornithine decarboxylase (Rattus norvegicus, UniProt P09057); test: Inhibitory activity against Rat liver ornithine decarboxylase (ODC)
T1 sequence (P09057 whole entry): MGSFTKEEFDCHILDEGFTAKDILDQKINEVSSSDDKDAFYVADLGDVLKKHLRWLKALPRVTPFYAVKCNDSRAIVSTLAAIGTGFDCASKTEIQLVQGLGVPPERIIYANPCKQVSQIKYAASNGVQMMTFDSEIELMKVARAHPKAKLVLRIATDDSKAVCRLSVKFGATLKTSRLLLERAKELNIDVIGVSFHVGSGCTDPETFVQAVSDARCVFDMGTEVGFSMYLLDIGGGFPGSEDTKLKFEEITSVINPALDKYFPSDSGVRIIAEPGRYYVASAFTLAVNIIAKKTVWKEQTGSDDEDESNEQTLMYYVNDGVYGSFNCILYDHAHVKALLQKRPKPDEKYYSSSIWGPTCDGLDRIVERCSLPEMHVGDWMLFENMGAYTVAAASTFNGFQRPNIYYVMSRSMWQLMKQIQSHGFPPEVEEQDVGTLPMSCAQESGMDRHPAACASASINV
Procedure, shortened: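 Partially purified rat liver ODC. Reaction at 37 °C for up to 1 h in 100 mM Tris-HCl pH 7 with 4 mM EDTA, 4 mM DTT, 0.4 mM pyridoxal phosphate and 0.21 mM L-ornithine spiked with L-[1-¹⁴C]ornithine. Inhibitor, in 10 mM Tris pH 7, added with substrate. Released ¹⁴CO₂ trapped on alkali filter; acid stop; scintillation counting. IC50 by linear regression of log concentration versus % activity (95–5% range).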

[3] = system: T-24; test: The compound was tested for anti proliferative activity against Human T24 bladder carcinoma cells; format: functional, cell-based

Compound NCC(Cl)CON (configuration not stated) has an IC50 [1] of 6.3 µM and an IC50 [2] of 0.093 µM.

In the case of CN(C)CC(O)CON (configuration not stated), the IC50 [1] is reported as over 36.6 µM and the IC50 [2] is reported as over 50 µM.

Compound Cc1ncc(COP(=O)(O)O)c(/C=N/OCC(F)CN)c1O (configuration not stated) has an IC50 [3] of 0.6 µM and an IC50 [2] of 5.2 µM.

In the case of C=CCNCC(O)CON (configuration not stated), the IC50 [3] is reported as over 230 µM and the IC50 [2] is reported as 21 µM.

Compound NC[C@H](O)CON has an IC50 [1] of 16.3 µM and an IC50 [2] of 0.033 µM.

For C#CCNCC(O)CON (configuration not stated), the IC50 [1] was over 230 µM and the IC50 [2] was 8.4 µM.

With CNCC(O)CON (configuration not stated) the IC50 [1] was over 33.3 µM and the IC50 [2] was 1.9 µM.

NCC(O)CON (configuration not stated) was tested, and the IC50 [1] was 24.4 µM and the IC50 [2] was 0.039 µM.

For NCC(F)CNN (configuration not stated), the IC50 [1] was 163 µM and the IC50 [2] was 3.3 µM.

Work on CC(C)NCC(O)CON (configuration not stated) yielded an IC50 [3] of over 45.2 µM and an IC50 [2] of 66 µM.

Work on Cc1ncc(COP(=O)(O)O)c(/C=N/OCC(O)CN)c1O (configuration not stated) yielded an IC50 [3] of over 112 µM and an IC50 [2] of 24 µM.

NCC(F)CON (configuration not stated) showed an IC50 [1] of 2.38 µM and an IC50 [2] of 0.014 µM.

Compound NCCCON has an IC50 [1] of 8.34 µM and an IC50 [2] of 0.035 µM.

In the case of CS(=O)(=O)OC(CN)CON (configuration not stated), the IC50 [1] is reported as 111 µM and the IC50 [2] is reported as 1.1 µM.

With NC[C@@H](O)CON the IC50 [1] was 20.5 µM and the IC50 [2] was 0.049 µM.

Work on NOCC(O)CON yielded an IC50 [1] of 181 µM and an IC50 [2] of 670 µM.
